PRMT1 inh – inhibitors of human PRMT1. Q99873. recombinant PRMT1, activity-based probe fluorescence polarization. inhibition, % at 2.79 µM. actives 1.3% (n = 370,000);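 active means inhibition above about 21% made by adding two undisclosed values, limit read from the data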
Target sequence (Q99873 whole entry, looked up): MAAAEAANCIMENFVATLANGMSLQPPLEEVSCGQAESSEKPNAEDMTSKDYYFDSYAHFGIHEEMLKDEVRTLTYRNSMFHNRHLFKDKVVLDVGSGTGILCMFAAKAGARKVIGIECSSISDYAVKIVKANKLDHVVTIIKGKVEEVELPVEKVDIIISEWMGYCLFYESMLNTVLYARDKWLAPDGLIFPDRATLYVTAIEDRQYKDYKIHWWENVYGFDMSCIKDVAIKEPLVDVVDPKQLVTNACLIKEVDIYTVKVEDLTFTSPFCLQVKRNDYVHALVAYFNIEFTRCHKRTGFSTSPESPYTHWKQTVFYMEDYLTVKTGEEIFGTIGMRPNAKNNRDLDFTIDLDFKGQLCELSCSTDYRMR
ABHD4 inh – ABHD4 (mouse) inhibition, primary FP screen | purified mABHD4, FP-Rh probe fluorescence polarization | AID 720543 | inhibition, % at 8.92 µM | Q8VD66 | actives 0.54% (n = 370,000);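 active means inhibition exceeding the mean over every tested compound plus 3 SD, cut at about 30% in these data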
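Assay system: mABHD4 protein; medium: HEPES pH 7.0, NaCl, Pluronic buffer; dosing: 8.92 µM, single dose; schedule: 45 min + 60 min at 25 °C; signal: FP readout, ex 525 nm / em 598 nm; read-out: normalized percent inhibition of probe labeling; repeats: single replicate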
SIAE inh – inhibitors of human sialic acid acetylesterase SIAE | SIAE FP-Rh probe binding, fluorescence polarization | Q9HAT2 | actives 0.69% (n = 370,000) | inhibition, % at 9.66 µM | AID 1053197;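 active means inhibition above a cutoff: mean of compounds within the control limits plus 3 SD of those, cut at about 17% in these data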
TCR-CD3 inh – blocks the human TCR-CD3 interaction; inhibition, % at 9.4 µM; AID 651800; TAMRA-labeled TCR probe fluorescence, biochemical; actives 0.37% (n = 360,000); in the data active means inhibition above about 19%;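 further: recombinant mutant TCR 2C K166C tagged with TAMRA read by polarization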
HTRA1 inh – inhibitors of human serine peptidase HTRA1. AID 504803. actives 0.5% (n = 340,000). recombinant HTRA1, FP-rhodamine activity-based probe, fluorescence polarization. inhibition, % at 5.96 µM. Q92743; in the data active means inhibition above about 36%
PRMT1 confirm – PRMT1 (human) inhibition, FP confirmation | shares compounds with PRMT1 inh | recombinant His-PRMT1, activity-based probe fluorescence polarization | inhibition, % at 2.79 µM | actives 42% (n = 3,300);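 active means mean inhibition across replicates above the hit cutoff derived for the earlier primary screen, cut at about 22% in these data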
Each line names hits and unclear results; the compound was inactive in the other large screens (follow-up assays come after a bar, where shown). Compounds with a hit are over-represented: about 2.7% of the library has one in this group of screens.

Cc1ccc(S(=O)(=O)NC[C@H]2CN(S(=O)(=O)c3ccc(C)cc3)[C@@H](Cc3ccccc3)CO2)cc1	none (no result: TCR-CD3 inh, HTRA1 inh)
O=C1CC(Sc2ncccn2)C(=O)N1c1ccccc1C(F)(F)F (centres undefined)	PRMT1 inh 51 | PRMT1 confirm inactive
CCOc1ccc(-n2c(SCC(=O)c3ccc4ccccc4c3)nnc2-c2ccco2)cc1	PRMT1 inh 45.6 (no result: TCR-CD3 inh, HTRA1 inh) | PRMT1 confirm inactive
S=c1[nH]nc(-c2cc(-c3ccco3)[nH]n2)n1-c1ccccc1Cl	PRMT1 inh 41.3 | PRMT1 confirm inactive
O=C(O)CCN1C(=O)/C(=C/c2ccc(-c3nc4ccccc4s3)o2)SC1=S	PRMT1 inh 69 | PRMT1 confirm 23
Oc1ccc2ccccc2c1CNc1cnc2ccccc2c1	PRMT1 inh 42.9 | PRMT1 confirm 29.4
N#Cc1c(-c2ccncc2)c2c([nH]c1=S)CCCC2	PRMT1 inh 37 | PRMT1 confirm inactive
Nc1cccc(O)c1	none
COc1ccc(C(C(=O)NC2CCCCC2)n2c(=O)c(-c3ccco3)nc3ccccc32)cc1 (centres undefined)	none (no result: HTRA1 inh)
O=C1/C(=C\c2cc([N+](=O)[O-])ccc2O)SC(=S)N1Cc1ccc(Cl)cc1	PRMT1 inh 26 | PRMT1 confirm 33
O=c1c2cc(N3CCOCC3)ccc2[nH]c(=S)n1Cc1ccco1	PRMT1 inh 32 | PRMT1 confirm 65
O=[N+]([O-])c1c(Nc2cccc(O)c2)cc(Cl)c2nonc12	PRMT1 inh 60.2 | PRMT1 confirm 57.8
O=C(CC(Nc1ccc(F)cc1)C(=O)OCC(=O)c1cccs1)c1ccccc1 (centres undefined)	PRMT1 inh 29.4 | PRMT1 confirm inactive
CCC[C@H]1[C@@H](NC(=O)C2CCOC2)CC[C@@]23CCCN2C(=O)CCC[C@@H]13 (some centres undefined)	none (no result: TCR-CD3 inh, HTRA1 inh)
NC(=O)/C=C\C(=O)Nc1cccc(C(F)(F)F)c1	PRMT1 inh 50.7 | PRMT1 confirm 25.0
CC(C)C[C@@H](CCCc1ccccc1)CCC(=O)N(c1ccccc1)c1ccccc1	none (no result: TCR-CD3 inh, HTRA1 inh)
CCOc1ccc(S(=O)(=O)NCC(=O)OCc2nnc(-c3ccccc3)o2)cc1	none
O=S1(=O)NC(CC2=CCCCC2)C2CCCCC2O1 (centres undefined)	none
S=c1[nH]nc(-c2ccco2)n1-c1ccccc1Cl	none
Cc1cc(C)n(-c2ncc3c(n2)N(CCO)CCOC3=O)n1	none
CC(=O)Nc1ccc(/C=C2\Sc3ccccc3C2=O)cc1	none
Cc1ccc(NC2CCCN(C(=O)CN3C(=O)c4ccccc4C3=O)C2)cc1C (centres undefined)	none
CN(Cc1ccccc1)C(=O)c1cccc(NC(=O)Cc2ccc(NC(=O)C3CCCN(S(=O)(=O)c4cccc([N+](=O)[O-])c4)C3)cc2)c1 (centres undefined)	none (no result: HTRA1 inh)
FC(F)(F)c1ccccc1Cc1c(-c2ccco2)nc2ccc(Br)cn12	PRMT1 inh 35.8 (no result: HTRA1 inh) | PRMT1 confirm inactive
Cc1ccc(N2C(=O)CS/C2=N\C(=S)Nc2ccccc2)cc1	PRMT1 inh 28.2 (no result: HTRA1 inh) | PRMT1 confirm inactive
Cc1ccc(-c2ccc(/C=C/C(=O)c3ccccc3)o2)cc1	PRMT1 inh 31.9 | PRMT1 confirm 39.4
C(=C\c1ccco1)/c1ccc2ccccc2n1	PRMT1 inh 38.2 (no result: HTRA1 inh) | PRMT1 confirm inactive
CCOc1cccc(N2C(=O)CC(NCc3ccc(S(N)(=O)=O)cc3)C2=O)c1 (centres undefined)	PRMT1 inh 46 | PRMT1 confirm inactive
Clc1ccc2nc(-c3ccco3)c(Cc3ccsc3)n2c1	PRMT1 inh 46.7 (no result: HTRA1 inh) | PRMT1 confirm 22.8
CCc1oc(C(=O)O)cc1CN(CC)CC	none
CC1CCN(S(=O)(=O)N2CCC(C(=O)NC(C)c3ccccc3)CC2)CC1 (centres undefined)	none
CCCC(C(=O)O)n1c(O)c(C=C2N=c3ccccc3=N2)sc1=S (centres undefined)	PRMT1 inh 26 | PRMT1 confirm inactive
FC(F)(F)c1ccc(Cl)c(-n2c(-c3cc(-c4ccco4)[nH]n3)n[nH]c2=S)c1	PRMT1 inh 25.3 | PRMT1 confirm 27.8
CCC[C@H](/C=C/C(=O)OC(C)(C)C)Sc1ccc(N)cc1	none (no result: TCR-CD3 inh, HTRA1 inh)
S=c1nc(-c2cc(Cl)ccc2Cl)[nH][nH]1	PRMT1 inh 55.6 | PRMT1 confirm 47.1
C#CCNC(=O)C[C@H]1C[C@@]2(C(=O)OC)C(=C[C@H](C(C)C)O[C@@H]2C2CC2)N(Cc2ccccc2)C1=O	none (no result: HTRA1 inh)
CC(=O)Nc1ccc(SCCN2CC[C@@H](C)CCC2=O)cc1	PRMT1 inh 24.9 | PRMT1 confirm 29.8
Cc1ccc(C(=O)N(CC(=O)NC2CCCC2)c2ccccc2F)s1	none
O=C(O)/C=C/C(=O)Nc1cccc2c1-c1ccccc1C2=O	PRMT1 inh 67 | PRMT1 confirm inactive
O=C(N/N=C/c1sc(N2CCOCC2)nc1-c1ccccc1)c1ccccc1O	none
COCCN1C(=O)Cc2c1nc(N)c1c(N)nc(N3CCN(c4ccc(F)cc4)CC3)c(C#N)c21	PRMT1 inh 27 | PRMT1 confirm inactive
S=C(NC1CC1)SCc1ccco1	PRMT1 inh 47.9 | PRMT1 confirm inactive
Cc1ccc(Cl)cc1N1C(=O)CC(Sc2ncccn2)C1=O (centres undefined)	PRMT1 inh 32 | PRMT1 confirm inactive
NCCS	PRMT1 inh 42 | PRMT1 confirm 32
CC(/C=N/n1c(COc2ccccc2)n[nH]c1=S)=C\c1ccccc1	PRMT1 inh 27.3 | PRMT1 confirm inactive
C=CCSC1=C(C#N)C(c2ccc(OCC)cc2)CC(=O)N1 (centres undefined)	PRMT1 inh 28.8 | PRMT1 confirm inactive
O=C(O)COc1cccc(/C=C2/SC(=S)N(Cc3ccccc3)C2=O)c1	none
O=C(CCN1CCN(Cc2ccccc2)CC1)NNC(=O)Nc1cccc(C(F)(F)F)c1	none
O=C(c1ccc(Cl)cc1[N+](=O)[O-])N1CCN(c2ccccn2)CC1	none
C=CCNc1sc(C(=O)c2ccccc2)c(N)c1-c1nc2ccccc2s1	none (no result: PRMT1 inh, ABHD4 inh, SIAE inh, TCR-CD3 inh)
CCCCN(C)C(=O)CSc1nnc(-c2cc(OC)c(OC)c(OC)c2)o1	none (no result: TCR-CD3 inh, HTRA1 inh)
Cc1ccc(OCc2nnc(SCC(=O)Nc3ncc(C)s3)o2)cc1	PRMT1 inh 29.8 | PRMT1 confirm inactive
N#Cc1c2c(c(=S)n(-c3ccccc3)c1N)CCCC2	PRMT1 inh 26.3 | PRMT1 confirm inactive
O=C(NNC(=O)c1cc2ccccc2oc1=O)c1ccccc1[N+](=O)[O-]	none
